In ChEMBL document CHEMBL1153554, “Mechanisms by which the G333D mutation in human immunodeficiency virus type 1 Reverse transcriptase facilitates dual resistance to zidovudine and lamivudine” (Antimicrob Agents Chemother, 2008):

Columns and labels:
[1] = target: Human immunodeficiency virus type 1 reverse transcriptase (Human immunodeficiency virus 1) (UniProt Q72547); test: Ratio of Kpol to Kd for wild type HIV1 LAI reverse transcriptase
Procedure, shortened: (§1)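 Pre-steady-state rapid quench: 400 nM active-site RT and 40 nM ³²P-P20/T57 DNA T/P were preincubated in 50 mM Tris-HCl pH 7.5, 50 mM KCl, then mixed with nucleotide in the same buffer containing 20 mM MgCl₂. Quenched with 0.3 M EDTA from 10 ms to 30 min, run on urea-PAGE. kobs came from single-exponential fits; kpol and Kd came from a hyperbolic fit versus nucleotide concentration.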

[2] = tested on: Human immunodeficiency virus type 1 reverse transcriptase (Human immunodeficiency virus 1), Q72547 [M184V]; test: Ratio of Kpol to Kd for HIV1 LAI reverse transcriptase M184V mutant; procedure, shortened: as §1
[3] = tested on: Human immunodeficiency virus type 1 reverse transcriptase (Human immunodeficiency virus 1), Q72547 [M41L,L210W,T215Y]; test: Ratio of Kpol to Kd for HIV1 LAI reverse transcriptase M41L/L210W/T215Y mutant; procedure, shortened: as §1
[4] = tested on: Human immunodeficiency virus type 1 reverse transcriptase (Human immunodeficiency virus 1), Q72547 [M41L,L210W,T215Y,M184V]; test: Ratio of Kpol to Kd for HIV1 LAI reverse transcriptase M41L/L210W/T215Y/M184V mutant; procedure, shortened: as §1
[5] = tested on: Human immunodeficiency virus 1; test: Ratio of Kpol to Kd for HIV1 LAI reverse transcriptase M41L/L210W/T215Y/M184V/G333D mutant; procedure, shortened: as §1
[6] = tested on: Human immunodeficiency virus type 1 reverse transcriptase (Human immunodeficiency virus 1), Q72547 [M41L,L210W,T215Y]; test: Binding affinity to HIV1 LAI reverse transcriptase M41L/L210W/T215Y mutant relative to wild type
[7] = tested on: Human immunodeficiency virus type 1 reverse transcriptase (Human immunodeficiency virus 1), Q72547 [M41L,L210W,T215Y,M184V]; test: Binding affinity to HIV1 LAI reverse transcriptase M41L/L210W/T215Y/M184V mutant relative to wild type
[8] = tested on: Human immunodeficiency virus 1; test: Binding affinity to HIV1 LAI reverse transcriptase M41L/L210W/T215Y/M184V/G333D mutant relative to wild type
[9] = target: Human immunodeficiency virus type 1 reverse transcriptase (Human immunodeficiency virus 1, UniProt Q72547); test: Binding affinity to wild type HIV1 LAI reverse transcriptase
Procedure, shortened: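 Bacterially expressed, purified RT, corrected for active-site concentration, preincubated at 400 nM with 40 nM 5′-³²P-labelled 20-nt DNA primer annealed to a 57-nt DNA template in 50 mM Tris-HCl pH 7.5, 50 mM KCl. It was then rapid-quench mixed 1:1 with nucleotide in the same buffer plus 20 mM MgCl₂. EDTA quench at 10 ms–30 min; urea-PAGE. k_obs fitted single-exponential; K_d from hyperbolic k_obs-versus-concentration fit.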

[10] = target: Human immunodeficiency virus type 1 reverse transcriptase (Human immunodeficiency virus 1, UniProt Q72547, M184V); test: Binding affinity to HIV1 LAI reverse transcriptase M184V mutant
[11] = target: Human immunodeficiency virus type 1 reverse transcriptase (Human immunodeficiency virus 1, UniProt Q72547, L210W/M41L/T215Y); test: Binding affinity to HIV1 LAI reverse transcriptase M41L/L210W/T215Y mutant
[12] = target: Human immunodeficiency virus type 1 reverse transcriptase (Human immunodeficiency virus 1, UniProt Q72547, L210W/M184V/M41L/T215Y); test: Binding affinity to HIV1 LAI reverse transcriptase M41L/L210W/T215Y/M184V mutant
[13] = Binding affinity to HIV1 LAI reverse transcriptase M41L/L210W/T215Y/M184V/G333D mutant; set-up: species or system Human immunodeficiency virus 1
[14] = tested on: Human immunodeficiency virus type 1 reverse transcriptase (Human immunodeficiency virus 1), Q72547 [M184V]; test: Resistance (selectivity ratio) of HIV1 LAI reverse transcriptase M184V mutant relative to wild type

SMILES	Ratio [1]	Ratio [2]	Ratio [3]	Ratio [4]	Ratio [5]	fold change (FC) [6]	fold change (FC) [7]	fold change (FC) [8]	Kd [9]	Kd [10]	Kd [11]	Kd [12]	Kd [13]	fold resistance [14]
Nc1ccn([C@@H]2CS[C@H](COP(=O)(O)OP(=O)(O)OP(=O)(O)O)O2)c(=O)n1 [LAMIVUDINE TRIPHOSPHATE]	0.06	0.00061	0.04	0.0004	0.00028	1.5	61.8	116	0.37 µM	8.2 µM	0.43 µM	9.8 µM	17.8 µM	48.8
Cc1cn([C@H]2C[C@H](N=[N+]=[N-])[C@@H](COP(=O)(O)OP(=O)(O)OP(=O)(O)O)O2)c(=O)[nH]c1=O [ZIDOVUDINE TRIPHOSPHATE]	4.41	2.41	4.26	1.3	1.1	1.14	1.76	1.81	–	–	–	–	3.81 µM	1.13
Cc1cn([C@H]2C[C@H](N=[N+]=[N-])[C@@H](CO[P@](=O)(O)O[P@](=O)(O)OP(=O)(O)O)O2)c(=O)[nH]c1=O [ZIDOVUDINE TRIPHOSPHATE]	–	–	–	–	–	–	–	–	1.99 µM	2.9 µM	1.15 µM	3.5 µM	–	–
